Test results from ChEMBL document CHEMBL3865820, “Bioactive Dibenzo-α-pyrone Derivatives from the Endophytic Fungus Rhizopycnis vagum Nitaf22” (J Nat Prod, 2016).
In brackets after ≈: the same amount, converted by molar mass.

Tests used:
[1] = test system: Xanthomonas euvesicatoria; assay: Antibacterial activity against Xanthomonas vesicatoria ATCC 11633 by broth dilution colorimetric assay; type: functional
Outline: (§1)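 Modified broth dilution colorimetric assay in 96-well plates, run against a plant- and human-pathogen panel. Both MIC and median inhibitory concentration (IC50) were determined. Streptomycin sulfate served as the positive control.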

[2] = Antibacterial activity against Ralstonia solanacearum ATCC 11696 by broth dilution colorimetric assay; type: functional, Ralstonia solanacearum K60-1
Outline: (§2)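 Modified broth dilution colorimetric assay in 96-well plates, reporting both minimum inhibitory concentration (MIC) and median inhibitory concentration (IC50). Streptomycin sulfate served as positive control.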

Pyricularia oryzae = assay: Antifungal activity against Magnaporthe oryzae assessed as inhibition of spore germination after 8 hrs by microscopic analysis; type: functional
Outline: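 Spores taken from 7-day-old M. oryzae cultures (2 × 10^6 spores per mL). Compound in 10% aqueous ethanol was mixed 1:1 with the spore suspension on a concave slide and kept in a dark moist chamber at 25 °C for 8 h. Germination was counted by microscope. Inhibition % = [(Gc − Gt)/Gc] × 100 against 10% ethanol control, with triplicates. IC50 was obtained by linear regression; carbendazim served as positive control.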

[3] = test system: Pseudomonas amygdali pv. lachrymans; assay: Antibacterial activity against Pseudomonas lachrymans ATCC 11921 by broth dilution colorimetric assay; type: functional; outline: as §1
[4] = Cytotoxicity against human A375 cells by MTT assay; type: functional, cell-based; conditions: A-375
Outline: (§3)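 Microculture tetrazolium (MTT) assay on a panel of human carcinoma cell lines: colon HCT-116, hepatocellular HepG2, gastric BGC-823, NSCLC NCI-H1650, ovarian A2780, melanoma A375, lung adenocarcinoma A549, breast MCF-7 and pancreatic Capan2. IC50 values are reported in μM.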

[5] = test system: Agrobacterium tumefaciens; assay: Antibacterial activity against Agrobacterium tumefaciens ATCC 11158 by broth dilution colorimetric assay; type: functional; outline: as §1
Bacillus subtilis [6] = assay: Antibacterial activity against Bacillus subtilis ATCC 11562 by broth dilution colorimetric assay; type: functional; outline: as §1
[7] = Cytotoxicity against human A549 cells by MTT assay; type: functional, cell-based; outline: as §3
[8] = Cytotoxicity against human MCF7 cells by MTT assay; type: functional, cell-based; outline: as §3
[9] = test system: Staphylococcus haemolyticus; assay: Antibacterial activity against Staphylococcus haemolyticus ATCC 29970 by broth dilution colorimetric assay; type: functional; outline: as §1
[10] = Cytotoxicity against human HCT116 cells by MTT assay; type: functional, cell-based; conditions: HCT-116; outline: as §3
[11] = Cytotoxicity against human Capan2 cells by MTT assay; type: functional, cell-based; conditions: Capan-2; outline: as §3
[12] = Cytotoxicity against human A2780 cells by MTT assay; type: functional, cell-based; outline: as §3
[13] = Cytotoxicity against human HepG2 cells by MTT assay; type: functional, cell-based; outline: as §3
[14] = Cytotoxicity against human NCI-H1650 cells by MTT assay; type: functional, cell-based; outline: as §3
[15] = Cytotoxicity against human BGC823 cells by MTT assay; type: functional, cell-based; conditions: BGC-823; outline: as §3
[16] = test system: Pseudomonas amygdali pv. lachrymans; assay: Antibacterial activity against Pseudomonas lachrymans ATCC 11921 after 24 hrs by MTT based broth dilution colorimetric assay; type: functional; conditions: ATCC 11921, 24 h; outline: as §2
[17] = test system: Agrobacterium tumefaciens; assay: Antibacterial activity against Agrobacterium tumefaciens ATCC 11158 after 24 hrs by MTT based broth dilution colorimetric assay; type: functional; conditions: ATCC 11158, 24 h
Bacillus subtilis [18] = assay: Antibacterial activity against Bacillus subtilis ATCC 11562 after 24 hrs by MTT based broth dilution colorimetric assay; type: functional; conditions: ATCC 11562, 24 h
[19] = test system: Xanthomonas euvesicatoria; assay: Antibacterial activity against Xanthomonas vesicatoria ATCC 11633 after 24 hrs by MTT based broth dilution colorimetric assay; type: functional; conditions: ATCC 11633, 24 h; outline: as §2

Row | SMILES | MIC [1] [µg/mL] | MIC [2] [µg/mL] | IC50 (Pyricularia oryzae) [µg/mL] | IC50 [3] [µg/mL] | MIC [3] [µg/mL] | IC50 [4] [µM] | IC50 [5] [µg/mL] | MIC [5] [µg/mL] | IC50 (Bacillus subtilis [6]) [µg/mL] | MIC (Bacillus subtilis [6]) [µg/mL] | IC50 [7] [µM] | IC50 [8] [µM] | MIC [9] [µg/mL] | IC50 [10] [µM] | IC50 [11] [µM] | IC50 [1] [µg/mL] | IC50 [2] [µg/mL] | also measured
1 | COc1cc(O)c2c(=O)oc3c(c2c1)[C@@](C)(O)C[C@@H](OC)[C@@]31C[C@@H](O)C(=O)O1 | > 200 | > 200 | > 200 | 44.7 (≈ 114 µM) | 100 (≈ 255 µM) | > 50 | 56.7 (≈ 145 µM) | 100 (≈ 255 µM) | 45.5 (≈ 116 µM) | 75 (≈ 191 µM) | > 50 | > 50 | > 200 | > 50 | > 50 | – | – | –
2 | COC1=C[C@](C)(O)c2c(oc(=O)c3c(O)cc(OC)cc23)C1=O | > 200 | > 200 | 82.1 (≈ 258 µM) | – | > 200 | > 50 | – | > 200 | – | > 200 | > 50 | > 50 | > 200 | > 50 | > 50 | – | – | –
3 | COc1cc(O)c2c(=O)oc3c(c2c1)[C@@](C)(O)C[C@H](OC)[C@@]31C[C@@H](O)C(=O)O1 | > 200 | > 200 | – | – | > 200 | – | – | > 200 | – | > 200 | – | – | > 200 | – | – | – | – | –
4 | COc1cc(O)c2c(=O)oc3c(c2c1)[C@@](C)(O)C(Cl)=C(O)C3=O | 100 (≈ 295 µM) | 50 (≈ 148 µM) | – | 4.3 (≈ 12.7 µM) | 25 (≈ 73.8 µM) | > 50 | 47.3 (≈ 140 µM) | 100 (≈ 295 µM) | 44.6 (≈ 132 µM) | 100 (≈ 295 µM) | 25.5 | > 50 | 25 (≈ 73.8 µM) | 37.3 | > 50 | 52.5 (≈ 155 µM) | 36.5 (≈ 108 µM) | IC50 [9]: 7 µg/mL (≈ 20.7 µM)
5 | COc1cc(O)c2c(=O)oc3c(O)c(OC)c(Cl)c(C)c3c2c1 | 50 (≈ 148 µM) | 50 (≈ 148 µM) | > 200 | 16.4 (≈ 48.7 µM) | 50 (≈ 148 µM) | – | 15 (≈ 44.5 µM) | 50 (≈ 148 µM) | 22.4 (≈ 66.5 µM) | 50 (≈ 148 µM) | – | – | 50 (≈ 148 µM) | > 10 | – | 15.9 (≈ 47.2 µM) | 24.2 (≈ 71.9 µM) | IC50 [12]: > 10 µM; IC50 [13]: > 10 µM; IC50 [14]: > 10 µM; IC50 [15]: > 10 µM; IC50 [9]: 26.7 µg/mL (≈ 79.3 µM)
6 | COc1cc(O)c2c(=O)oc3cc(O)c(Cl)c(C)c3c2c1 | – | – | – | – | – | > 50 | – | – | – | – | > 50 | > 50 | – | > 50 | > 50 | – | – | IC50 [16]: 16.7 to 34.3 µg/mL (≈ 54.5 to 112 µM); IC50 [17]: 16.7 to 34.3 µg/mL (≈ 54.5 to 112 µM); IC50 (Bacillus subtilis [18]): 16.7 to 34.3 µg/mL (≈ 54.5 to 112 µM); IC50 [19]: 16.7 to 34.3 µg/mL (≈ 54.5 to 112 µM)
7 | Cc1c(Cl)c(O)cc2oc(=O)c3c(O)cc(O)cc3c12 | 75 (≈ 256 µM) | 50 (≈ 171 µM) | 9.9 (≈ 33.8 µM) | – | > 200 | – | 16.3 (≈ 55.7 µM) | 50 (≈ 171 µM) | 18.6 (≈ 63.6 µM) | 50 (≈ 171 µM) | – | – | > 200 | > 10 | – | 22.7 (≈ 77.6 µM) | 12.4 (≈ 42.4 µM) | IC50 [12]: > 10 µM; IC50 [13]: > 10 µM; IC50 [14]: > 10 µM; IC50 [15]: > 10 µM
